{"data": "Experimental data from different studies", "target": "Serine/threonine-protein kinase PAK 2 (PAK2, Homo sapiens, UniProt Q13177)", "note": "Each line is one published result; the experiments were not run side by side."}
{"Structure (SMILES)": "CN(C)c1nccc(-c2cnn3ncccc23)n1", "effect on": "binding", "concentration": "1 µM", "remaining binding [%]": 64}
{"Structure (SMILES)": "CNC(=O)c1ccc(Nc2ncc(C(F)(F)F)c(NCc3nccnc3N(C)S(C)(=O)=O)n2)cc1", "effect on": "cell-free assay", "method": "competition with immobilised ligand", "concentration": "0.1 µM", "remaining binding [%]": 72}
{"Structure (SMILES)": "CC1CCCN1c1nccc(-c2cnn3ncccc23)n1 (stereo not drawn)", "effect on": "binding", "concentration": "1 µM", "remaining binding [%]": 100}
{"Structure (SMILES)": "O=C(NCCCN1CCOCC1)c1ccc(Nc2ncc(Cl)c(-c3ccc(Cl)s3)n2)cc1", "effect on": "binding", "method": "competition with immobilised ligand", "concentration": "1 µM", "remaining binding [%]": 90}
{"Structure (SMILES)": "CNC(=O)[C@@H]1CC[C@@H](n2c(-c3ccc4cnccc4c3)nc3ccc(C(=O)NCc4cccc(C(N)=O)c4)cc32)C1", "effect on": "binding", "method": "competition with immobilised ligand", "concentration": "1 µM", "remaining binding [%]": 96}
{"Structure (SMILES)": "COc1cc(-c2cn(C3CCc4c(F)cccc4N(CC(F)(F)F)C3=O)nn2)ccc1-n1cnc(C)c1 (stereo not drawn)", "effect on": "cell-free assay", "method": "competition with immobilised ligand", "concentration": "1 µM", "remaining binding [%]": 91}
{"Structure (SMILES)": "C[C@@H](c1ccc(-n2cnc3c(N)ncnc32)cc1)N1CCc2nn(C)c(Cc3ccccc3)c2C1=O", "effect on": "binding", "method": "competition with immobilised ligand", "concentration": "0.1 µM", "remaining binding [%]": 61}
{"Structure (SMILES)": "Cc1c(C(=O)O)cc(-c2ccc(C3CCNCC3)cc2)c2ccc(-c3ccc(C(F)(F)F)cc3)cc12", "effect on": "cell-free assay", "method": "competition with immobilised ligand", "concentration": "1 µM", "remaining binding [%]": 100}
{"Structure (SMILES)": "C[C@@H]1CCN(c2nccc(-c3cnn4ncccc34)n2)C1", "effect on": "binding", "concentration": "1 µM", "remaining binding [%]": 99}
{"Structure (SMILES)": "C[C@@H]1CN(c2ccc3ncc(-c4ccc5[nH]nc(C6CC6)c5c4)n3n2)C[C@H](C)O1", "effect on": "binding", "method": "competition with immobilised ligand", "concentration": "50 nM", "remaining binding [%]": 76}
{"Structure (SMILES)": "O=C(c1ccc(Nc2nccc(-c3cc4ccccc4s3)n2)cc1)N1CCC(N2CCCC2)CC1", "effect on": "binding", "method": "competition with immobilised ligand", "concentration": "1 µM", "remaining binding [%]": 69}
{"Structure (SMILES)": "CCC(=O)N[C@H]1CC[C@@H](C(=O)N(C)c2ccc(-c3nc4ccccc4o3)cc2)C1", "effect on": "cell-free assay", "method": "competition with immobilised ligand", "concentration": "1 µM", "remaining binding [%]": 100}
{"Structure (SMILES)": "FC(F)(F)Oc1cccc(-c2cnc3ccc(-c4ccncc4)nn23)c1", "effect on": "cell-free assay", "method": "competition with immobilised ligand", "concentration": "5 µM", "remaining binding [%]": 43}
{"Structure (SMILES)": "O=C(Nc1c[nH]nc1C(=O)NC1CCNCC1)c1cc(F)cc(F)c1", "effect on": "binding", "method": "competition with immobilised ligand", "concentration": "1 µM", "remaining binding [%]": 100}
{"Structure (SMILES)": "Cc1cnc(Nc2ccc(C(=O)N3CCC(N4CCCC4)CC3)cc2)nc1-c1cc2ccccc2s1", "effect on": "binding", "method": "competition with immobilised ligand", "concentration": "1 µM", "remaining binding [%]": 76}
{"Structure (SMILES)": "N#Cc1ccccc1CSc1nnc2c(n1)[nH]c1ccccc12", "effect on": "binding", "method": "competition with immobilised ligand", "concentration": "10 µM", "remaining binding [%]": 88}
{"Structure (SMILES)": "Cc1cnn2ncc(-c3ccnc(N(C)C)n3)c2c1", "effect on": "binding", "concentration": "1 µM", "remaining binding [%]": 96}
{"Structure (SMILES)": "C[C@@H](c1cccc(C#N)c1)n1cc(Cl)cc(C(N)=O)c1=N", "effect on": "cell-free assay", "method": "competition with immobilised ligand", "concentration": "1 µM", "remaining binding [%]": 96}
{"Structure (SMILES)": "F[C@@H]1CCN(c2nccc(-c3cnn4ncccc34)n2)C1", "effect on": "binding", "concentration": "1 µM", "remaining binding [%]": 100}
{"Structure (SMILES)": "O=C(N1CCS(=O)(=O)CC1)N1C[C@H](c2ccc(OC(F)(F)F)cc2)C[C@H](c2nc(C3CC3)no2)C1", "effect on": "cell-free assay", "method": "competition with immobilised ligand", "concentration": "1 µM", "remaining binding [%]": 90}
{"Structure (SMILES)": "COc1ccnn2ncc(-c3ccnc(N(C)C)n3)c12", "effect on": "binding", "concentration": "1 µM", "remaining binding [%]": 78}
{"Structure (SMILES)": "COc1cnc(Nc2cccc(S(N)(=O)=O)c2)nc1N1CCN(c2ccccc2)C(=O)C1", "effect on": "binding", "method": "competition with immobilised ligand", "concentration": "1 µM", "remaining binding [%]": 83}
{"Structure (SMILES)": "N[C@H]1CCN(c2nccc(-c3cnn4ncccc34)n2)C1", "effect on": "binding", "concentration": "1 µM", "remaining binding [%]": 87}
{"Structure (SMILES)": "CCS(=O)(=O)c1cc2cc(C[C@@](O)(CC(C)(C)c3ccc(F)cc3C(N)=O)C(F)(F)F)[nH]c2cn1", "effect on": "cell-free assay", "method": "competition with immobilised ligand", "concentration": "1 µM", "remaining binding [%]": 94}
